Test results from ChEMBL document CHEMBL1141853, “A cyclitol derivative as a replication inhibitor from the marine sponge Petrosia sp” (1999).
Values after ≈ are worked out from the molar mass of the structure shown. Active and inactive are the calls of the source. The calls are words filed in the database; no cut-off is given here.

Tests used:
A549 = test: Cytotoxicity against human A549 cells; assay type: functional; settings: read-out: ED50 (the source's name)
SK-OV-3 = test: Cytotoxicity against human SKOV3 cells; assay type: functional; settings: read-out: ED50 (the source's name)
SK-MEL-2 = test: Cytotoxicity against human SK-MEL-2 cells; assay type: functional; settings: read-out: ED50 (the source's name)
XF498 = test: Cytotoxicity against human XF498 cells; assay type: functional; settings: read-out: ED50 (the source's name)
HCT-15 = test: Cytotoxicity against human HCT-15 cells; assay type: functional; settings: read-out: ED50 (the source's name)
Simian virus 40 [1] = test: Inhibition of SV40 DNA replication in human HeLa cells; assay type: functional, organism-based; settings: Betapolyomavirus macacae
Procedure, shortened: (§1)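 Cell-free SV40 replication using HeLa cytosolic extract, SV40 T-Ag (0.6 µg) and SV40 origin pUC DNA (0.3 µg). Buffer is 40 mM creatine phosphate-di-Tris pH 7.7, creatine kinase, 7 mM MgCl2, 0.5 mM DTT, 4 mM ATP, rNTPs, dNTPs and 25 µM [3H]dTTP. Incubated 90 min at 37 °C; acid-insoluble radioactivity measured. Products separated on 1% agarose gel and autoradiographed.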

Simian virus 40 [2] = test: Inhibition of SV40 DNA replication in human HeLa cells at 800 uM; assay type: functional; settings: Betapolyomavirus macacae, read-out: INH; procedure, shortened: as §1
[3] = target: T1, DNA topoisomerase 1 (Homo sapiens) (UniProt P11387); test: Inhibition of human DNA topoisomerase 1 assessed as effect on relaxation of superhelical plasmid
T1 sequence (whole entry): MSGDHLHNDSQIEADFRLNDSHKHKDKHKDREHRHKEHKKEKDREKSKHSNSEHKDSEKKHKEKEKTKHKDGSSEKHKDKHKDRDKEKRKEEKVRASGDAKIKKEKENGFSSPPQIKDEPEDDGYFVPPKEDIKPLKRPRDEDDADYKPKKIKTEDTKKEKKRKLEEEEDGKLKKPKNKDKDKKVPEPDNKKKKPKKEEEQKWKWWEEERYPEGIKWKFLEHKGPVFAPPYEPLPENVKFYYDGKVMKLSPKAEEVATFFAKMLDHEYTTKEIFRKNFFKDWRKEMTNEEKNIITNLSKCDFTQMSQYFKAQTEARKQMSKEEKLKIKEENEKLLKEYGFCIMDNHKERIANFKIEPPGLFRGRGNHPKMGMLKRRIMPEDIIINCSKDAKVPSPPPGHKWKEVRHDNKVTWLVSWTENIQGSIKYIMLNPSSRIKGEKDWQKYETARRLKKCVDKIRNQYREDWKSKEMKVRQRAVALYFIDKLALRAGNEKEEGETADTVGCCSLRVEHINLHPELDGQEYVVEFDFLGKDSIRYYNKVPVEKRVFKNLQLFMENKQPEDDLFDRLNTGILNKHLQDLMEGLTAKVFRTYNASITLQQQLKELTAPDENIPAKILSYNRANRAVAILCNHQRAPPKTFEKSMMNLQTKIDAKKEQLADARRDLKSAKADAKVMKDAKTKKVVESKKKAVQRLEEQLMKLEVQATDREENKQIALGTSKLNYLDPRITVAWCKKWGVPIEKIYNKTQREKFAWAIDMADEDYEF

Work on `CCCCCCC(C)CCCCCCCCCOC[C@H](O)COC1[C@@H](O)[C@H](O)[C@@H](O)[C@@H]1O` (stereo partly drawn) [SACROTRIDE A] yielded an EC50 (A549) greater than 10 µg/mL, an EC50 (SK-OV-3) of 9.5 µg/mL (≈ 20.5 µM) and an EC50 (SK-MEL-2) greater than 10 µg/mL. For the same molecule, the EC50 (XF498) was 9.8 µg/mL (≈ 21.2 µM), the EC50 (HCT-15) was 9.4 µg/mL (≈ 20.3 µM) and the Activity (Simian virus 40 [1]) was “Dose-dependent effect”. The inhibition at 800 µM (Simian virus 40 [2]) was greater than 90% and the Activity [3] was “inactive”.
